How the values were obtained:
[1] = system: Hs68; assay: Cytotoxicity against human HS68 cells at 25 to 200 uM after 48 hrs by SRB assay; assay type: cell-based; details: hs68, 48 h
Summary of the method: (§1)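 Cells exposed to each compound for 48 h; growth measured by sulforhodamine B staining. Compounds dissolved in DMSO, then diluted into growth medium. Cisplatin served as positive control. IC50 values derived from the SRB read-out.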

[2] = system: A549; assay: Cytotoxicity against human A549 cells after 48 hrs by SRB assay; assay type: functional, cell-based; details: A549, 48 h; summary of the method: as §1
[3] = system: MDA-MB-231; assay: Cytotoxicity against human MDA-MB-231 cells after 48 hrs by SRB assay; assay type: functional, cell-based; details: MDA-MB-231, 48 h; summary of the method: as §1

Structure (SMILES) | Activity [1] | IC50 [2] [µM] | IC50 [3] [µM]
C=C(CC[C@@H](C)[C@H]1CC[C@H]2C3=C(C(=O)C[C@]12C)[C@@]1(C)CC[C@@H](O)[C@](C)(O)[C@@H]1C[C@@H]3O)[C@@H](C)C(=O)O | Non-toxic |  | 
C[C@@H]1[C@H](O)CC[C@]2(C)C3=C(C(=O)C[C@@H]12)[C@@H]1CC[C@H]([C@H](C)CCO)[C@@]1(C)[C@@H](O)C3=O | Non-toxic |  | 
CC(=O)CC[C@@H](C)[C@H]1CC[C@H]2C3=C(C(=O)C[C@]12C)[C@@]1(C)CCC(=O)[C@@H](C)[C@@H]1CC3=O | Non-toxic | 65.9 | 45.5
C/C(C=O)=C(/C)CC[C@@H](C)[C@H]1CC[C@H]2C3=C(C(=O)C[C@]12C)[C@@]1(C)CCC(=O)[C@@H](C)[C@@H]1CC3 | Non-toxic |  | 
C/C(C=O)=C(\C)CC[C@@H](C)[C@H]1CC[C@H]2C3=C(C(=O)C[C@]12C)[C@@]1(C)CCC(=O)[C@@H](C)[C@@H]1CC3 | Non-toxic |  | 
C=C(CC[C@@H](C)[C@H]1CC[C@H]2C3=C(C(=O)C[C@]12C)[C@@]1(C)CCC(=O)[C@](C)(O)[C@@H]1C[C@@H]3O)[C@H](C)C(=O)O | Non-toxic | 80.2 | 58.6
C=C(CC[C@@H](C)[C@H]1CC[C@H]2C3=C(C(=O)C[C@]12C)[C@@]1(C)CCC(=O)[C@](C)(O)[C@@H]1C[C@@H]3O)[C@@H](C)C(=O)O | Non-toxic | 66.3 | 67.2
C=C(CC[C@@H](C)[C@H]1CC[C@H]2C3=C(C(=O)C[C@]12C)[C@@]1(C)CCC(=O)[C@](C)(O)[C@@H]1C[C@@H]3O)[C@H](C)C(=O)OC | Non-toxic | 73.2 | 76.8
C=C(CC[C@@H](C)[C@H]1CC[C@H]2C3=C(C(=O)C[C@]12C)[C@@]1(C)CCC(=O)[C@](C)(O)[C@@H]1C[C@@H]3O)[C@@H](C)C(=O)OC | Non-toxic | 93.2 | 71.5
C=C(CC[C@@H](C)[C@H]1CC[C@H]2C3=C(C(=O)[C@H](O)[C@]12C)[C@@]1(C)CCC(=O)[C@@H](C)[C@@H]1CC3=O)[C@@H](C)C(=O)O | Non-toxic |  | 
C=C(CC[C@@H](C)[C@H]1CC[C@H]2C3=C(C(=O)[C@H](O)[C@]12C)[C@@]1(C)CCC(=O)[C@@H](C)[C@@H]1CC3=O)[C@H](C)C(=O)O | Non-toxic | 84.4 | 71.3
C=C(CC[C@@H](C)[C@H]1CC[C@H]2C3=C(C(=O)C[C@]12C)[C@@]1(C)CC[C@H](O)[C@@H](C)[C@@H]1C[C@@H]3O)[C@H](C)C(=O)O | Non-toxic |  | 
C=C(CC[C@@H](C)[C@H]1CC[C@H]2C3=C(C(=O)C[C@]12C)[C@@]1(C)CC[C@H](O)[C@@H](C)[C@@H]1C[C@@H]3O)[C@@H](C)C(=O)O | Non-toxic |  | 
C=C(CC[C@@H](C)[C@H]1CC[C@H]2C3=C(C(=O)[C@H](O)[C@]12C)[C@@]1(C)CC[C@@H](O)[C@@H](C)[C@@H]1CC3=O)[C@@H](C)C(=O)O | Non-toxic | 22 | 23.7
C=C(CC[C@@H](C)[C@H]1CC[C@H]2C3=C(C(=O)[C@H](O)[C@]12C)[C@@]1(C)CC[C@@H](O)[C@@H](C)[C@@H]1CC3=O)[C@H](C)C(=O)O | Non-toxic | 32.8 | 38.6
C=C(CC[C@@H](C)[C@H]1CC[C@H]2C3=C(C(=O)C[C@]12C)[C@@]1(C)CCC(=O)[C@@H](C)[C@@H]1CC3=O)[C@@H](C)C(=O)O | Non-toxic | 41.4 | 33.4
C=C(CC[C@@H](C)[C@H]1CC[C@H]2C3=C(C(=O)C[C@]12C)[C@@]1(C)CCC(=O)[C@@H](C)[C@@H]1C[C@@H]3O)[C@H](C)C(=O)O | Non-toxic | 76.2 | 74.2
C=C(CC[C@@H](C)[C@H]1CC[C@H]2C3=C(C(=O)C[C@]12C)[C@@]1(C)CCC(=O)[C@@H](C)[C@@H]1C[C@@H]3O)[C@@H](C)C(=O)O | Non-toxic | 33.1 | 25.1
C=C(CC[C@@H](C)[C@H]1CC[C@H]2C3=C(C(=O)C[C@]12C)[C@@]1(C)CC[C@@H](O)[C@](C)(O)[C@@H]1C[C@@H]3O)[C@H](C)C(=O)O | Non-toxic |  | 
C=C(CC[C@@H](C)[C@H]1CC=C2C3=C(C(=O)C[C@@]21C)[C@@]1(C)CCC(=O)[C@@H](C)[C@@H]1C[C@@H]3O)C(C)C(=O)O (some centres not stated) | Non-toxic | 40.6 | 31.6
C=C(CC[C@@H](C(=O)O)[C@H]1C[C@H](O)[C@@]2(C)C3=CC[C@H]4C(C)(C)[C@@H](O)CC[C@]4(C)C3=CC[C@]12C)C(C)C | Non-toxic |  | 
C=C(CC[C@@H](C(=O)O)[C@H]1C[C@H](O)[C@@]2(C)C3=CC[C@H]4C(C)(C)C(=O)CC[C@]4(C)C3=CC[C@]12C)C(C)C | Non-toxic |  | 
C=C(CC[C@@H](C(=O)O)[C@H]1C[C@H](OC(C)=O)[C@@]2(C)C3=CC[C@H]4C(C)(C)[C@@H](O)CC[C@]4(C)C3=CC[C@]12C)C(C)C | Non-toxic |  | 
C=C(CC[C@@H](C)[C@H]1CC[C@H]2C3=C(C(=O)C[C@]12C)[C@@]1(C)CCC(=O)[C@@H](C)[C@@H]1CC3)C(C)C(=O)O (some centres not stated) [ANTCIN A] | Non-toxic | 39.4 | 29.6
C=C(CC[C@@H](C)[C@H]1CC[C@H]2C3=C(C(=O)C[C@]12C)[C@@]1(C)CCC(=O)[C@@H](C)[C@@H]1CC3=O)[C@H](C)C(=O)O [ANTCIN B] | Non-toxic | 57.4 | 44
C=C(CC[C@@H](C)[C@H]1CC[C@H]2C3=C(C(=O)[C@H](O)[C@]12C)[C@@]1(C)CC[C@@H](O)[C@@H](C)[C@@H]1C[C@@H]3O)C(C)C(=O)O (some centres not stated) [CAMPHORATIN A] | Non-toxic | 92.1 | 93.5
C=C(CC[C@@H](C)[C@H]1CC[C@H]2C3=C(C(=O)C[C@]12C)[C@@]1(C)CC[C@@H](O)[C@](C)(O)[C@@H]1CC3=O)C(C)C(=O)O (some centres not stated) [CAMPHORATIN C] | Non-toxic | 48.8 | 62.8
C=C(CC[C@@H](C(=O)O)[C@H]1CC[C@@]2(C)C3=CC[C@H]4C(C)(C)[C@@H](O)CC[C@]4(C)C3=CC[C@]12C)C(C)C [DEHYDROEBURICOIC ACID] | Non-toxic |  | 
C=C(CC[C@@H](C(=O)O)[C@H]1CC[C@@]2(C)C3=C(CC[C@]12C)[C@@]1(C)CC[C@H](O)C(C)(C)[C@@H]1CC3)C(C)C [EBURICOIC ACID] | Non-toxic |  | 
C=C(CC[C@@H](C(=O)O)[C@H]1C[C@H](O)[C@@]2(C)C3=C(CC[C@]12C)[C@@]1(C)CC[C@H](O)C(C)(C)[C@@H]1CC3)C(C)C [SULFURENIC ACID] | Non-toxic |  | 

From ChEMBL document CHEMBL3102740, “Antcamphins A-L, ergostanoids from Antrodia camphorata” (J Nat Prod, 2014)
